# Data taken from ChEMBL document CHEMBL4414566, “Cytotoxicity and Anti-inflammatory Properties of Apigenin-Derived Isolaxifolin” (J Nat Prod, 2019).
# Activity calls are given as the source filed them. No cut-off for these calls is given here.
# Key:
# [1] = test system: RAW264.7; assay: Antiinflammatory activity in mouse RAW264.7 cells assessed as reduction in LPS-induced IL6 production at 0.8 to 3.1 uM preincubated with LPS for 24 hrs followed by compound addition and measured after 24 hrs by ELISA; assay type: functional, cell-based
# Outline: (§1)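 Murine RAW 264.7 macrophages, 1 × 10^5/well, 4 h settling, then LPS (1.0 μg/mL) for 24 h. Medium was swapped for test solutions (0.8–3.1 μM or 2.3–9.2 μM), or DXM 254.8 μM as positive control, for another 24 h. Secreted NO was measured by Griess assay; TNF-α and IL-6 by ELISA. Run in triplicate, mean ± SD.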
# [2] = test system: RAW264.7; assay: Antiinflammatory activity in mouse RAW264.7 cells assessed as inhibition of LPS-induced NO production at 0.8 to 3.1 uM measured after 24 hrs by griess reagent based assay; assay type: functional, cell-based; outline: as §1
# [3] = test system: RAW264.7; assay: Inhibition of nitric oxide production in mouse RAW264.7 cells at 0.8 to 3.1 uM measured after 24 hrs by griess reagent based assay; assay type: functional, cell-based
# [4] = test system: MDA-MB-231; assay: Induction of mitochondrial membrane potential loss in human MDA-MB-231 cells incubated for 48 hrs by JC1 staining based flow cytometric analysis; assay type: functional, cell-based
# Outline: (§2)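 MDA-MB-231 cells in DMEM/10% FBS exposed 48 h to 0, 8.6, 12.4 or 17.3 μM. Harvested cells stained with JC-1 for 15 min in the dark, then analysed by flow cytometry. Excitation 488 nm; green emission read at 525 nm, red at 590 nm. Output given as percent green-to-red fluorescence intensity ratio. Triplicate, mean ± SD.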
# [5] = test system: MDA-MB-231; assay: Induction of apoptosis in human MDA-MB-231 cells assessed as necrotic cells at 17.3 uM incubated for 48 hrs by annexin V-FITC/PI based flow cytometric analysis (Rvb= 0.74%); assay type: functional
# [6] = test system: MDA-MB-231; assay: Induction of apoptosis in human MDA-MB-231 cells assessed as late apoptotic cells at 17.3 uM incubated for 48 hrs by annexin V-FITC/PI based flow cytometric analysis (Rvb= 2.82%); assay type: functional
# [7] = test system: MDA-MB-231; assay: Induction of apoptosis in human MDA-MB-231 cells assessed as late apoptotic cells at 8.6 uM incubated for 48 hrs by annexin V-FITC/PI based flow cytometric analysis (Rvb= 2.82%); assay type: functional
# [8] = test system: MDA-MB-231; assay: Induction of cell cycle arrest in human MDA-MB-231 cells assessed as accumulation of cells at G2/M phase at 17.3 uM incubated for 48 hrs by PI/RNase staining based flow cytometric analysis (reference value: 10.4%); assay type: functional
# Outline: (§3)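 Cell-cycle analysis: MDA-MB-231 cells were preincubated 24 h, then treated with 8.6, 12.4 or 17.3 μM for 48 h. Cells were pelleted, fixed in 75% ethanol at −20 °C overnight, and stained with PI/RNase for 15 min in the dark at ambient temperature. About 10 000 cells per well were analyzed by flow cytometry for DNA content.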
# [9] = test system: MDA-MB-231; assay: Induction of cell cycle arrest in human MDA-MB-231 cells assessed as accumulation of cells at G0/G1 phase at 17.3 uM incubated for 48 hrs by PI/RNase staining based flow cytometric analysis (reference value: 50.4%); assay type: functional; outline: as §3
# [10] = test system: MDA-MB-231; assay: Induction of cell cycle arrest in human MDA-MB-231 cells assessed as accumulation of cells at G0/G1 phase at 12.4 uM incubated for 48 hrs by PI/RNase staining based flow cytometric analysis (reference value: 50.4%); assay type: functional; outline: as §3
# [11] = test system: MDA-MB-231; assay: Induction of cell cycle arrest in human MDA-MB-231 cells assessed as accumulation of cells at G0/G1 phase at 8.6 uM incubated for 48 hrs by PI/RNase staining based flow cytometric analysis (reference value: 50.4%); assay type: functional; outline: as §3
# [12] = test system: HCT-116; assay: Antiproliferative activity against human HCT116 cells assessed as cell viability at >34.6 uM incubated for 48 hrs by methylene blue assay relative to control; assay type: functional
# Outline: (§4)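 MDA-MB-231, MCF-7, HepG2 and LNCaP cells were grown in DMEM; HCT-116 and LO-2 in RPMI-1640; all with 10% FBS at 37 °C, 5% CO2. Cells seeded at 1.5 × 10^5 cells/mL and incubated overnight (~12 h), then exposed to 6.2–30.9 μM or 23.1–185.0 μM (final DMSO <0.1%) for 48 h. Read by methylene blue staining; viability = Abs treated/Abs untreated × 100%, triplicate.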
# [13] = test system: LNCaP; assay: Antiproliferative activity against human LNCAP cells assessed as cell viability at >30.9 uM incubated for 48 hrs by methylene blue assay relative to control; assay type: functional; outline: as §4
# [14] = test system: MCF7; assay: Antiproliferative activity against human MCF7 cells assessed as cell viability at 24.2 uM incubated for 48 hrs by methylene blue assay relative to control; assay type: functional; settings: MCF7, 48 h, read-out: Activity; outline: as §4
# [15] = test system: MDA-MB-231; assay: Antiproliferative activity against human MDA-MB-231 cells assessed as cell viability at 17.3 uM incubated for 48 hrs by methylene blue assay relative to control; assay type: functional; settings: MDA-MB-231, 48 h, read-out: Activity; outline: as §4
# [16] = test system: L02; assay: Cytotoxicity against human LO2 cells assessed as reduction in cell viability at 6.2 to 30.9 uM incubated for 48 hrs by methylene blue assay; assay type: cell-based; settings: l02, 48 h; outline: as §4
# [17] = test system: MDA-MB-231; assay: Induction of cell cycle arrest in human MDA-MB-231 cells assessed as increase in accumulation of cells at G0/G1 phase incubated for 48 hrs by PI/RNase staining based flow cytometric analysis; assay type: functional
# Outline: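 Cells grown 24 h in DMEM/10% FBS at 37 °C, 5% CO2, then exposed 48 h to 8.6, 12.4 or 17.3 μM. Pelleted, fixed in 75% ethanol at −20 °C overnight, stained with PI-containing RNase 15 min in the dark at ambient temperature. About 10 000 cells per well analysed by flow cytometry. Triplicate, mean ± SD.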
# [18] = test system: MDA-MB-231; assay: Induction in apoptosis in human MDA-MB-231 cells assessed as apoptotic cell bodies formation at 17.3 uM incubated for 48 hrs by Hoechst 33258 staining based fluorescence microscopic method; assay type: functional
# Outline: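 MDA-MB-231 cells were grown 24 h and treated with 8.6, 12.4 or 17.3 μM for 48 h. They were then fixed 10 min, washed three times in PBS and stained 5 min with Hoechst 33258. Nuclear condensation was imaged by fluorescence microscopy (excitation 350 nm, emission 460 nm).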
# [19] = test system: MDA-MB-231; assay: Induction of mitochondrial membrane potential loss in human MDA-MB-231 cells cell population with mitochondrial membrane potential collapse by measuring green fluorescence at 8.6 uM incubated for 48 hrs by JC1 staining based flow cytometric analysis (reference value: 7.96%); assay type: functional; outline: as §2
# [20] = test system: MDA-MB-231; assay: Induction of apoptosis in human MDA-MB-231 cells assessed as increase in late apoptotic cells population incubated for 48 hrs by annexin V-FITC/PI based flow cytometric analysis; assay type: functional, cell-based
structure (smiles),measurement,setting,value
CC(C)=CCc1c2c(c(O)c3c(=O)cc(-c4ccc(O)cc4)oc13)C=CC(C)(C)O2 [LAXIFOLIN],Activity,[1],Active
same,inhibition,[2],Active
same,inhibition,[3],Active
same,Activity,[4],Dose-dependent effect
same,Activity,[5],5.57%
same,Activity,[6],24.55%
same,Activity,[7],9.8%
same,Activity,[8],9.87%
same,Activity,[9],63.3%
same,Activity,[10],60.2%
same,Activity,[11],59.5%
same,Activity,[12],20%
same,Activity,[13],20%
same,viability at 24.2 µM,[14],20%
same,viability at 17.3 µM,[15],20%
same,Activity,[16],Non-Toxic
same,Activity,[17],Dose-dependent effect
same,Activity,[18],Active
same,Activity,[19],16.49%
same,Activity,[20],Dose-dependent effect
